Tests used:
[1] = Induction of NO release assessed as nitrite level; type: physicochemical
Summary of the method: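 Indirect measurement on a Sievers NOA 280 nitric oxide analyser; compounds dissolved in DMSO (1 mg in 200 µL) and analysed in oxygenated medium. Nitrite anion, the NO degradation byproduct, quantified; result given as IC50.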

Trypanosoma cruzi = test: Trypanocidal activity against Trypanosoma cruzi Tulahuen C2C4 amastigotes infected in rat L6 cells after 4 days; type: functional, organism-based; conditions: Tulahuen C2C4, L6, 96 h
[2] = Permeability across basolateral to apical side in human Caco2 cells; type: ADME, cell-based; conditions: Caco-2, read-out: permeability
Summary of the method: (§1)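 Caco-2 grown 21 days on Transwell filters (seeded 5 × 10⁴ cells/cm²); monolayer integrity checked by TEER and fluorescein, metoprolol, amoxicillin markers. […] compound in HBSS pH 7.4 dosed A→B and B→A, basolateral pH 7.4, 37 °C, orbital shaking 25 rpm. Quantified by HPLC-UV 254 nm (C18, 35 °C, phosphate pH 3.5/acetonitrile 50:50). Papp = (VR·ΔQ/Δt)/(A·C0), using only receiver concentrations under 10% of donor.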

HepG2 = test: Cytotoxicity against human HepG2 cells after 24 hrs by XTT assay; type: cell-based; conditions: HepG2, 24 h
Summary of the method: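 Cells kept in DMEM with 10% FCS, penicillin/streptomycin and bicarbonate at 37 °C, 5% CO2; plated at 5 × 10⁴ cells/well 24 h before treatment. Exposed 24 h to […] in DMSO (final 0.44% v/v). After two PBS washes, XTT reagent added for 1 h at 37 °C; OD 450 nm minus 690 nm, normalized to medium-only controls.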

[3] = Selectivity index, ratio of IC50 for human HepG2 cells to IC50 for Trypanosoma cruzi Tulahuen C2C4; type: toxicity, cell-based; conditions: read-out: Ratio IC50
Summary of the method: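 SI computed as XTT cytotoxicity IC50 divided by amastigote IC50.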

[4] = Permeability across apical to basolateral side in human Caco2 cells; type: ADME, cell-based; conditions: Caco-2, read-out: permeability; summary of the method: as §1
[5] = Efflux ratio of permeability from basolateral to apical side over apical to basolateral side in human Caco2 cells; type: ADME, cell-based; conditions: Caco-2
Cruzipain = Cruzipain (Trypanosoma cruzi, UniProt P25779); test: Inhibition of Trypanosoma cruzi cruzain expressed in Escherichia coli M15/DH5alpha using Z-Phe-Arg-AMC as substrate by spectrofluorometry
Summary of the method: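 C-terminally truncated cruzain (0.64 nM) in 50 mM sodium phosphate, 100 mM NaCl, 5 mM EDTA, 5 mM DTT, pH 6.5, preincubated 5 min at room temperature with inhibitor before adding Z-Phe-Arg-AMC. AMC release followed by fluorescence (ex 355, em 460 nm). IC50 by nonlinear regression of activity relative to no-inhibitor control.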

Sequence of Cruzipain (P25779 whole entry, the tested form may be a part): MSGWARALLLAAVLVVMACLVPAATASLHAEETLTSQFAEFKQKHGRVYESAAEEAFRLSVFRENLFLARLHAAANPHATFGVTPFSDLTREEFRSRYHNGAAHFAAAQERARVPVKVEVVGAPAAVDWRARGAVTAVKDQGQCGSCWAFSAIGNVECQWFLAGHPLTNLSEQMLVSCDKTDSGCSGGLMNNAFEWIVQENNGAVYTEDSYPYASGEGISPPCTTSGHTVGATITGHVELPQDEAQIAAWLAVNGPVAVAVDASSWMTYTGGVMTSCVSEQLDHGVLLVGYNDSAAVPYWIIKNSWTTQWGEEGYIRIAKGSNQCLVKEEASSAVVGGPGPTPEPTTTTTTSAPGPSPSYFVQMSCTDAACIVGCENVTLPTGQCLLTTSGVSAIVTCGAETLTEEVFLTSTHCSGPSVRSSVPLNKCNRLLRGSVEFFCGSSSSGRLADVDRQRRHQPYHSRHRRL

| IC50 [1] | Papp B→A [2] | Papp A→B [4] | efflux ratio [5] | IC50 (Cruzipain) | Structure (SMILES) | IC50 (Trypanosoma cruzi) | IC50 (HepG2) | selectivity ratio [3] |
| --- | --- | --- | --- | --- | --- | --- | --- | --- |
| 210 µM |  |  |  |  | Cc1c(/C=N/NC(=O)c2ccccc2)no[n+]1[O-] | > 100 µM |  |  |
| 898 µM |  |  |  |  | Cc1c(/C=N/NC(=O)Cc2ccccc2)no[n+]1[O-] | > 100 µM |  |  |
| 102 µM |  |  |  |  | Cc1c(/C=N/NC(=O)c2ccc(Br)cc2)no[n+]1[O-] | 27.4 µM |  |  |
| 56 µM |  |  |  |  | Cc1c(/C=N/NC(=O)c2ccc(Cl)cc2)no[n+]1[O-] | 14.3 µM |  |  |
| 124 µM |  |  |  |  | Cc1c(/C=N/NC(=O)c2ccccc2Nc2ccccc2)no[n+]1[O-] | 5.69 µM |  |  |
| 132 µM |  |  |  |  | O=C(N/N=C/c1c(-c2ccccc2)no[n+]1[O-])c1ccccc1 | > 100 µM |  |  |
| 33.4 µM |  |  |  |  | O=C(Cc1ccccc1)N/N=C/c1c(-c2ccccc2)no[n+]1[O-] | 9.1 µM |  |  |

Second part, the compound before the results:

| Structure (SMILES) | IC50 [1] | Papp B→A [2] | Papp A→B [4] | efflux ratio [5] | IC50 (Cruzipain) | IC50 (Trypanosoma cruzi) | IC50 (HepG2) | selectivity ratio [3] |
| --- | --- | --- | --- | --- | --- | --- | --- | --- |
| Cc1c(/C=N/NC(=O)c2cccc([N+](=O)[O-])c2)no[n+]1[O-] | 52 µM |  |  |  |  | 9.94 µM |  |  |
| Cc1c(/C=N/NC(=O)c2ccco2)no[n+]1[O-] | 1220 µM |  |  |  |  | 6.7 µM |  |  |
| Cc1c(/C=N/NC(=O)c2ccc([N+](=O)[O-])cc2)no[n+]1[O-] | 242 µM | 37.6 ×10⁻⁶ cm/s | 43.2 ×10⁻⁶ cm/s | 0.87 | 11.2 µM | 2.88 µM | 80.9 µM | 28.1 |
| O=C(N/N=C/c1c(-c2ccccc2)no[n+]1[O-])c1ccco1 | 867 µM |  |  |  |  | 8.12 µM |  |  |
| O=C(N/N=C/c1c(-c2ccccc2)no[n+]1[O-])c1ccc(Cl)cc1 | 4230 µM |  |  |  |  | > 100 µM |  |  |
| O=C(N/N=C/c1c(-c2ccccc2)no[n+]1[O-])c1ccc(Br)cc1 | 601 µM |  |  |  |  | > 100 µM |  |  |
| O=C(N/N=C/c1c(-c2ccccc2)no[n+]1[O-])c1cccc([N+](=O)[O-])c1 | 912 µM |  |  |  |  | 15.3 µM |  |  |
| O=C(N/N=C/c1c(-c2ccccc2)no[n+]1[O-])c1ccc([N+](=O)[O-])cc1 | 110 µM | 0.52 ×10⁻⁶ cm/s | 0.82 ×10⁻⁶ cm/s | 0.63 | 15.1 µM | 2.9 µM | 45.5 µM | 15.7 |
| O=C(Cn1ccnc1[N+](=O)[O-])NCc1ccccc1 [BENZNIDAZOLE] |  |  |  |  |  | 1.5 µM | 28.1 µM | 18.7 |

Source: ChEMBL document CHEMBL3286336, “Design, synthesis and biological evaluation of hybrid bioisoster derivatives of N-acylhydrazone and furoxan groups with potential and selective anti-Trypanosoma cruzi activity” (Eur J Med Chem, 2014)
